Assay results from ChEMBL document CHEMBL4325889, “Natural products hybrids: 3,5,4'-Trimethoxystilbene-5,6,7-trimethoxyflavone chimeric analogs as potential cytotoxic agents against diverse human cancer cells” (Eur J Med Chem, 2019).

What was measured:
Format in all cases: functional
[1] = test system: MDA-MB-468; assay: Growth inhibition of human MDA-MB-468 cells at 10 uM after 48 hrs by SRB assay relative to control; conditions: MDA-MB-468, 48 h, read-out: GI
Procedure, shortened: (§1)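 Screened at the National Cancer Institute by the standard NCI protocol using the sulforhodamine B assay, which measures cellular protein. Single dose of 10 µM. Result is percent growth inhibition; values above 100% mean cell number fell below the initial population. Values are the average of duplicates.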

[2] = test system: UACC-257; assay: Growth inhibition of human UACC257 cells at 10 uM after 48 hrs by SRB assay relative to control; conditions: UACC-257, 48 h, read-out: GI
Procedure, shortened: (§2)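 NCI screen against its human cancer cell line panel by the standard NCI protocol, SRB protein stain. Single dose of 10 μM. Percent growth inhibition versus control; values above 100% mean the cell population fell below the starting number. Each value is the mean of duplicates.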

[3] = test system: IGROV-1; assay: Growth inhibition of human IGROV1 cells at 10 uM after 48 hrs by SRB assay relative to control; conditions: IGROV-1, 48 h, read-out: GI; procedure, shortened: as §1
[4] = test system: HCC 2998; assay: Growth inhibition of human HCC2998 cells at 10 uM after 48 hrs by SRB assay relative to control; conditions: HCC 2998, 48 h, read-out: GI; procedure, shortened: as §1
[5] = test system: HOP-92; assay: Growth inhibition of human HOP92 cells at 10 uM after 48 hrs by SRB assay relative to control; conditions: HOP-92, 48 h, read-out: GI; procedure, shortened: as §1
[6] = test system: CAKI-1; assay: Growth inhibition of human Caki1 cells at 10 uM after 48 hrs by SRB assay relative to control; conditions: CAKI-1, 48 h, read-out: GI; procedure, shortened: as §1
[7] = test system: NCI-H23; assay: Growth inhibition of human NCI-H23 cells at 10 uM after 48 hrs by SRB assay relative to control; conditions: NCI-H23, 48 h, read-out: GI; procedure, shortened: as §1
[8] = test system: LOX IMVI; assay: Growth inhibition of human LOXIMVI cells at 10 uM after 48 hrs by SRB assay relative to control; conditions: read-out: GI; procedure, shortened: as §1
[9] = test system: U-251; assay: Growth inhibition of human U251 cells at 10 uM after 48 hrs by SRB assay relative to control; conditions: U-251, 48 h, read-out: GI; procedure, shortened: as §2
[10] = test system: NCI-H522; assay: Growth inhibition of human NCI-H522 cells at 10 uM after 48 hrs by SRB assay relative to control; conditions: NCI-H522, 48 h, read-out: GI; procedure, shortened: as §1
[11] = test system: PC-3; assay: Growth inhibition of human PC3 cells at 10 uM after 48 hrs by SRB assay relative to control; conditions: PC-3, 48 h, read-out: GI; procedure, shortened: as §1
[12] = test system: RXF 393; assay: Growth inhibition of human RXF393 cells at 10 uM after 48 hrs by SRB assay relative to control; conditions: RXF 393, 48 h, read-out: GI; procedure, shortened: as §1
[13] = test system: OVCAR-4; assay: Growth inhibition of human OVCAR4 cells at 10 uM after 48 hrs by SRB assay relative to control; conditions: OVCAR-4, 48 h, read-out: GI; procedure, shortened: as §1
[14] = test system: SK-MEL-5; assay: Growth inhibition of human SK-MEL-5 cells at 10 uM after 48 hrs by SRB assay relative to control; conditions: SK-MEL-5, 48 h, read-out: GI; procedure, shortened: as §1
[15] = test system: K562; assay: Growth inhibition of human K562 cells at 10 uM after 48 hrs by SRB assay relative to control; conditions: K562, 48 h, read-out: GI; procedure, shortened: as §1
[16] = test system: SK-MEL-28; assay: Growth inhibition of human SK-MEL-28 cells at 10 uM after 48 hrs by SRB assay relative to control; conditions: SK-MEL-28, 48 h, read-out: GI; procedure, shortened: as §1
[17] = test system: OVCAR-3; assay: Growth inhibition of human OVCAR3 cells at 10 uM after 48 hrs by SRB assay relative to control; conditions: OVCAR-3, 48 h, read-out: GI; procedure, shortened: as §1
[18] = test system: OVCAR-5; assay: Growth inhibition of human OVCAR5 cells at 10 uM after 48 hrs by SRB assay relative to control; conditions: OVCAR-5, 48 h, read-out: GI; procedure, shortened: as §1
[19] = test system: SW-620; assay: Growth inhibition of human SW620 cells at 10 uM after 48 hrs by SRB assay relative to control; conditions: SW-620, 48 h, read-out: GI; procedure, shortened: as §2
[20] = test system: HL-60(TB); assay: Growth inhibition of human HL-60(TB) cells at 10 uM after 48 hrs by SRB assay relative to control; conditions: HL-60, 48 h, read-out: GI
Procedure, shortened: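 Run at NCI under its standard single-dose protocol against a leukemia cell panel. Cells were exposed to 10 µM; growth was read by sulforhodamine B staining of cellular protein and expressed as % growth inhibition versus untreated control. Values above 100% mean the cell population fell below the starting count (cytocidal). Each value is the average of duplicates.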

[21] = test system: SK-MEL-2; assay: Growth inhibition of human SK-MEL-2 cells at 10 uM after 48 hrs by SRB assay relative to control; conditions: SK-MEL-2, 48 h, read-out: GI; procedure, shortened: as §1
[22] = test system: MOLT-4; assay: Growth inhibition of human MOLT4 cells at 10 uM after 48 hrs by SRB assay relative to control; conditions: MOLT-4, 48 h, read-out: GI; procedure, shortened: as §1
[23] = test system: Hs-578T; assay: Growth inhibition of human Hs 578T cells at 10 uM after 48 hrs by SRB assay relative to control; conditions: read-out: GI; procedure, shortened: as §1
[24] = test system: SNB-75; assay: Growth inhibition of human SNB75 cells at 10 uM after 48 hrs by SRB assay relative to control; conditions: SNB-75, 48 h, read-out: GI; procedure, shortened: as §2
[25] = test system: DU-145; assay: Growth inhibition of human DU145 cells at 10 uM after 48 hrs by SRB assay relative to control; conditions: DU-145, 48 h, read-out: GI; procedure, shortened: as §1
[26] = test system: SF-295; assay: Growth inhibition of human SF295 cells at 10 uM after 48 hrs by SRB assay relative to control; conditions: SF-295, 48 h, read-out: GI; procedure, shortened: as §1
[27] = test system: BT-549; assay: Growth inhibition of human BT549 cells at 10 uM after 48 hrs by SRB assay relative to control; conditions: BT-549, 48 h, read-out: GI; procedure, shortened: as §1
[28] = test system: SF-539; assay: Growth inhibition of human SF539 cells at 10 uM after 48 hrs by SRB assay relative to control; conditions: SF-539, 48 h, read-out: GI; procedure, shortened: as §1
[29] = test system: MCF7; assay: Growth inhibition of human MCF7 cells at 10 uM after 48 hrs by SRB assay relative to control; conditions: MCF7, 48 h, read-out: GI; procedure, shortened: as §1
[30] = test system: CCRF-CEM; assay: Growth inhibition of human CCRF-CEM cells at 10 uM after 48 hrs by SRB assay relative to control; conditions: read-out: GI; procedure, shortened: as §1
[31] = test system: SR; assay: Growth inhibition of human SR cells at 10 uM after 48 hrs by SRB assay relative to control; conditions: read-out: GI; procedure, shortened: as §2
[32] = test system: RPMI-8226; assay: Growth inhibition of human RPMI8226 cells at 10 uM after 48 hrs by SRB assay relative to control; conditions: RPMI-8226, 48 h, read-out: GI; procedure, shortened: as §1
[33] = test system: NCI/ADR-RES; assay: Growth inhibition of human NCI/ADR-RES cells at 10 uM after 48 hrs by SRB assay relative to control; conditions: read-out: GI; procedure, shortened: as §1

SMILES | inhibition of growth at 10 µM [1] [%] | inhibition of growth at 10 µM [2] [%] | inhibition of growth at 10 µM [3] [%] | inhibition of growth at 10 µM [4] [%] | inhibition of growth at 10 µM [5] [%] | inhibition of growth at 10 µM [6] [%] | inhibition of growth at 10 µM [7] [%] | inhibition of growth at 10 µM [8] [%] | inhibition of growth at 10 µM [9] [%] | inhibition of growth at 10 µM [10] [%] | inhibition of growth at 10 µM [11] [%] | inhibition of growth at 10 µM [12] [%] | inhibition of growth at 10 µM [13] [%] | inhibition of growth at 10 µM [14] [%] | inhibition of growth at 10 µM [15] [%] | inhibition of growth at 10 µM [16] [%] | inhibition of growth at 10 µM [17] [%] | inhibition of growth at 10 µM [18] [%] | inhibition of growth at 10 µM [19] [%] | inhibition of growth at 10 µM [20] [%] | other results
COc1cc2oc(-c3cccc(C(=O)Nc4ccc5c(c4)OCO5)c3)cc(=O)c2c(OC)c1OC | 1.72 | 5.96 | 39.8 | 2.03 | 21.9 | 27.9 | 10.3 | 81.5 | 9.36 | 26.9 | 26.5 | 29 | 3.72 | 47.2 | 25.8 | 20.4 | 12.7 | 16.4 | -4.89 | 30.3 | inhibition of growth at 10 µM [21]: -2.38%; inhibition of growth at 10 µM [22]: 35.2%; inhibition of growth at 10 µM [23]: 14%; inhibition of growth at 10 µM [24]: -1.27%; inhibition of growth at 10 µM [25]: 18.7%; inhibition of growth at 10 µM [26]: 2.37%; inhibition of growth at 10 µM [27]: 42.4%; inhibition of growth at 10 µM [28]: 14.7%; inhibition of growth at 10 µM [29]: 17.9%; inhibition of growth at 10 µM [30]: 36.6%; inhibition of growth at 10 µM [31]: 52.4%; inhibition of growth at 10 µM [32]: 79.1%; inhibition of growth at 10 µM [33]: 35.1%
COc1cc2oc(-c3cccc(C(=O)Nc4ccc5c(c4)OCO5)c3)cc(=O)c2c(O)c1OC | 45.4 | 21.8 | 18.4 | -4.53 | 27 | 23.1 | 27.3 | 11.8 | 44.2 | 23.9 | 27.7 | 18.5 | 99.9 | 16 | 5.51 | 10.2 | 10.5 | 11.1 | 15.5 | 5.71 | inhibition of growth at 10 µM [21]: 10.1%; inhibition of growth at 10 µM [22]: -0.5%; inhibition of growth at 10 µM [23]: 27.3%; inhibition of growth at 10 µM [24]: 15.4%; inhibition of growth at 10 µM [25]: 19.6%; inhibition of growth at 10 µM [26]: 7.93%; inhibition of growth at 10 µM [27]: 16%; inhibition of growth at 10 µM [28]: 11.2%; inhibition of growth at 10 µM [29]: 8.35%; inhibition of growth at 10 µM [30]: 2.77%; inhibition of growth at 10 µM [31]: 24.1%; inhibition of growth at 10 µM [32]: 20.2%; inhibition of growth at 10 µM [33]: 29.4%
